Measurements reported in ChEMBL document CHEMBL1142170, “Mechanism of activation of beta-D-2'-deoxy-2'-fluoro-2'-c-methylcytidine and inhibition of hepatitis C virus NS5B RNA polymerase” (Antimicrob Agents Chemother, 2007).
pKi: −log10 of the molar value.

How the values were obtained:
[1] = Inhibition of HCV NS5B RNA polymerase S282T mutant assessed as incorporation of 32P-UMP into RNA; set-up: species or system Hepacivirus hominis
Summary of the method: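 Purified 21-aa C-terminally truncated NS5B (S282T; wild type for comparison) on minus-IRES template, run in 50 mM HEPES pH 7.5 with 1 mM MgCl2, 0.75 mM MnCl2, 2 mM DTT and [α-32P]UTP at 27°C. Natural substrate and inhibitor were both varied against fixed remaining NTPs (UTP 10 μM, others 100 μM). Product was membrane-captured and counted. Ki was obtained by fitting a competitive inhibition equation.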

[2] = Inhibition of HCV NS5B RNA polymerase assessed as incorporation of 32P-UMP into RNA; set-up: species or system Hepacivirus hominis
Summary of the method: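 Steady-state Ki against truncated NS5B (wild-type and S282T) on minus IRES template, 27°C, HEPES pH 7.5 with Mg2+/Mn2+/DTT and [α-32P]UTP. For ATP analog, UTP 10, GTP and CTP 100 μM, ATP and inhibitor varied. For CTP analogs, UTP 10, ATP and GTP 100 μM, CTP and inhibitor varied. Membrane-bound product counted, rates fit to competitive inhibition.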

Q: With C[C@@]1(O)[C@H](O)[C@@H](COP(=O)(O)OP(=O)(O)OP(=O)(O)O)O[C@H]1n1cnc2c(N)ncnc21 as the compound, how does the pKi [1] read?
A: 4.66

Q: What about the pKi [2] of the same compound?
A: 5.82

Q: With C[C@@]1(F)[C@H](O)[C@@H](COP(=O)(O)OP(=O)(O)OP(=O)(O)O)O[C@H]1n1ccc(N)nc1=O [PSI-6130-TP] as the compound, how does the pKi [1] read?
A: 5.60

Q: What about the pKi [2] of the same compound?
A: 5.37

Q: With C[C@@]1(O)[C@H](O)[C@@H](COP(=O)(O)OP(=O)(O)OP(=O)(O)O)O[C@H]1n1ccc(N)nc1=O [2'-C-METHYLCYTIDINE TRIPHOSPHATE] as the compound, how does the pKi [1] read?
A: 5.42

Q: What about the pKi [2] of the same compound?
A: 5.80
